Source: the RNAGym collection of RNA variant scans (doi:10.1126/science.aae0568)
Variants at the floor of the assay were thinned out.

B1: tRNA (parent)
chain: GUUCCGUUGGCGUAAUGGUAACGCGUCUCCCUCCUAAGGAGAAGACUGCGGGUUCGAGUCCCGUACGGAACG

Variants of: B1
Assay: yeast fitness relative to wild type (ratio to wild type); higher = fitter; tRNA-Arg(CCU), competitive growth, 37 C, YPD
Method in brief: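 Start and end populations of a pooled competition were compared by 100-nucleotide paired-end sequencing of gene amplicons. The Saccharomyces cerevisiae strains carried tRNA-Arg(CCU) gene variants at the native genomic locus, synthesised with a 3% per-site mutation rate at 69 sites, and competed in YPD at 37°C for 24 hours in six parallel replicates. Darwinian fitness relative to wild type was based on the change in genotype frequencies. Genotypes required ≥ 100 starting reads, and estimates < 0.5 were set to 0.5.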

| Variant | yeast fitness |
| --- | --- |
| GUUCCGUUGGCGUAAUGGUAACGCGUCUCCCUCCUAAGGAGCAGACUGCGGGUUCGAGUCUGGUACGGAACG [A42C C61U C62G] | ≤ 0.5 |
| GUUCCGUUGGCGUAAUGGUAACGCGUCUCCCUCCUAAGGAGCAGACUGCGGGUUCGAGUGCGGUACGCAACG [A42C C60G C62G G68C] | ≤ 0.5 |
| GUUCCGUUGGCGUAAUGGUAACGCGUCUCCCUCCUAAGGACAAGACUGCGGGUUCGAGUUCCGGACGGAACG [G41C C60U U64G] | ≤ 0.5 |
| GUUCCGUUGGCGUAAUGGUAACGCGUCUCCCUCCUAAGGAGCAGACUGCGAGUUCGAGUCCCGUACGGAACG [A42C G51A] | 0.849 |
| GUUCCGUUGGCGUAAUGGUAACGCGUCUCCCUCCUAAGGACAAGACUCCGGGUUCGAGUCCCGUACGGAACG [G41C G48C] | 0.813 |
| GUUCCGUUGGCGUAAUGGUAACGCGUCUCCCUCCUAAGGACAAGACUGCGGGUUCGAGUCCCGUAGGGAACG [G41C C66G] | 0.594 |
| GUUCCGUUGGCGUAAUGGUAACGCGUCUCCCUCCUAAGGACAAGACUGAGGGUUCGAGUCCCGUACGGAACG [G41C C49A] | 0.572 |
| GUUCCGUUGGCGUAAUGGUAACGCGUCUCCCUCCUAAGGACAAGACUGCGGGUUCGAGUCCCGUACAGAACG [G41C G67A] | 0.89 |
| GUUCCGUUGGCGUAAUGGUAACGCGUCUCCCUCCUAAGGAGCAGGCUGCGGGUUCGAGUCCCGUACGGAACG [A42C A45G] | 0.95 |
| GUUCCGUUGGCGUAAUGGUAACGCGUCUCCCUCCUAAGGAGCAGACUGCGGGUUGGAGUCCCGUACGGAACG [A42C C55G] | 0.612 |
| GUUCCGUUGGCGUAAUGGUAACGCGUCUCCCUCCUAAGGAGCAGACUGCGGGUUUGAGUCCCGUACGGAACG [A42C C55U] | 0.744 |
| GUUCCGUUGGCGUAAUGGUAACGCGUCUCCCUCCUAAGGACAAGACUGCGGGUUCGAGUCCCGUACGCAACG [G41C G68C] | 0.774 |
| GUUCCGUUGGCGUAAUGGUAACGCGUCUCCCUCCUAAGGACAAGACUGCGGGUUCGAGUCCCGUACGAAACG [G41C G68A] | 0.883 |
| GUUCCGUUGGCGUAAUGGUAACGCGUCUCCCUCCUAAGGAGCAGACUGCGGGUUCGAGUUCCGUACGGAACG [A42C C60U] | 0.749 |
| GUUCCGUUGGCGUAAUGGUAACGCGUCUCCCUCCUAAGGACAAGACUGCGGGUUCAAGUCCCGUACGGAACG [G41C G56A] | 0.825 |
| GUUCCGUUGGCGUAAUGGUAACGCGUCUCCCUCCUAAGGAGCCGACUGCGGGUUGGGGUCCCGUACGGAACG [A42C A43C C55G A57G] | 0.641 |
| GUUCCGUUGGCGUAAUGGUAACGCGUCUCCCUCCUAAGGAGCAGACUGCGGGUUCGAGUCCCGUACGGAUCG [A42C A70U] | 1.02 |
| GUUCCGUUGGCGUAAUGGUAACGCGUCUCCCUCCUAAGGAGCAGCCUGCGGGAUCGAGUCCCGUCCGGUACG [A42C A45C U53A A65C A69U] | ≤ 0.5 |
| GUUCCGUUGGCGUAAUGGUAACGCGUCUCCCUCCUAAGGAGCAGAGUGCGGGUUCGAGUCCCGUUCGGAACG [A42C C46G A65U] | ≤ 0.5 |

| Variant | yeast fitness |
| --- | --- |
| GUUCCGUUGGCGUAAUGGUAACGCGUCUCCCUCCUAAGGAGCAGACUGAGGGUUCGAGUCCCGUAAGGAACG [A42C C49A C66A] | ≤ 0.5 |
| GUUCCGUUGGCGUAAUGGUAACGCGUCUCCCUCCUAAGGAGCAGACUGCGGGUUCGCGUCCCGUACGGAACG [A42C A57C] | 0.62 |
| GUUCCGUUGGCGUAAUGGUAACGCGUCUCCCUCCUAAGGAGCAGACUGCGGGUUCGUGUCCCGUACGGAACG [A42C A57U] | 0.688 |
| GUUCCGUUGGCGUAAUGGUAACGCGUCUCCCUCCUAAGGAGCUGACUGCGGGUUCCAGUCCCGUAUGGAACG [A42C A43U G56C C66U] | ≤ 0.5 |
| GUUCCGUUGGCGUAAUGGUAACGCGUCUCCCUCCUAAGGAGCAGACUGCGGGUUAGAGUCCCGUUCGGAACG [A42C C55A A65U] | ≤ 0.5 |
| GUUCCGUUGGCGUAAUGGUAACGCGUCUCCCUCCUAAGGAGCAGACUCCGGGUUCGAGUCCCGUACAGAACG [A42C G48C G67A] | 0.574 |
| GUUCCGUUGGCGUAAUGGUAACGCGUCUCCCUCCUAAGGACAAGACUGCGGGUUCGAGACCCGUACGGAACG [G41C U59A] | 0.801 |
| GUUCCGUUGGCGUAAUGGUAACGCGUCUCCCUCCUAAGGAGCAGACUGCGGGUUCGAGUCCUGUACGGUACG [A42C C62U A69U] | 0.689 |
| GUUCCGUUGGCGUAAUGGUAACGCGUCUCCCUCCUAAGGACAAGACUACGGGUUAGAGUCCCGUACGGAACG [G41C G48A C55A] | 0.569 |
| GUUCCGUUGGCGUAAUGGUAACGCGUCUCCCUCCUAAGGACAAGACUGCGGGUUCGAAUCACGUACGGAACG [G41C G58A C61A] | ≤ 0.5 |
| GUUCCGUUGGCGUAAUGGUAACGCGUCUCCCUCCUAAGGAGCAGAGUGCGGGUUCGAGUCCCGUAAGGAACG [A42C C46G C66A] | 0.552 |
| GUUCCGUUGGCGUAAUGGUAACGCGUCUCCCUCCUAAGGAGCAGACUGGAGGUUCGAGUCCCGUACGGAACG [A42C C49G G50A] | 0.507 |
| GUUCCGUUGGCGUAAUGGUAACGCGUCUCCCUCCUAAGGACAAGACUGCGGGUUCGAGUCGCGUCCGGAACG [G41C C61G A65C] | ≤ 0.5 |
| GUUCCGUUGGCGUAAUGGUAACGCGUCUCCCUCCUAAGGACAAGACUGAGGGUUCGAGUCCCGUACGGUACG [G41C C49A A69U] | 0.544 |
| GUUCCGUUGGCGUAAUGGUAACGCGUCUCCCUCCUAAGGACAAGACUGCGGGUUCGAGUCCCGUACGGUUCG [G41C A69U A70U] | 0.629 |
| GUUCCGUUGGCGUAAUGGUAACGCGUCUCCCUCCUAAGGACAAGACUGCGGGUUCGAGUCCCGUACGGUGCG [G41C A69U A70G] | 0.537 |
| GUUCCGUUGGCGUAAUGGUAACGCGUCUCCCUCCUAAGGACAAGACUGCGGCUUCGAGUCCCGUACGGAACG [G41C G52C] | 0.527 |
| GUUCCGUUGGCGUAAUGGUAACGCGUCUCCCUCCUAAGGAGCAGUUUGCGGGUUCGAGUCCCGUACGGAACG [A42C A45U C46U] | 0.861 |
| GUUCCGUUGGCGUAAUGGUAACGCGUCUCCCUCCUAAGGACAAGAAUGCGGGUUGGAGUCCCGUACGGAACG [G41C C46A C55G] | ≤ 0.5 |
